Data on twelve compounds can be found in publication PMC4548982 (Chembiochem : a European journal of chemical biology, 2015).

For test [1], the system named is control (WT) E. coli ribosomes. Kind of test: EF-G-dependent translocation inhibition. Type of test: biochemical. Particulars: in vitro, WT (and A1408G) ribosomes.
A further test deals with E. coli Δ7 prrn WT. Kind of test: Growth inhibition of E. coli Δ7 prrn WT. Type of test: cell-based. As to conditions: for antibacterial activity in words: E. coli Δ7 prrn WT compared with A1408G and G1491U strains.
Test [2] deals with mutant A1408G E. coli ribosomes. The test is described as follows: EF-G-dependent translocation inhibition. As to conditions: read-out: Translocation inhibition IC50, A1408G. It counts as biochemical. In short, it runs like this: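 Ribosomes purified from the corresponding Δ7 prrn E. coli strain carrying A1408G. The extent of EF-G-dependent translocation was measured by toeprinting across various concentrations of the test aminoglycoside. IC50 was obtained by fitting the data to the Hill equation.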

In the next test the test system is ribosome. Particulars: cited from earlier work.
For the next test, the system named is AAC(6′)-Ib′. The test is described as follows: Relative initial rate of AME reaction, AAC. It counts as biochemical.
A further test relates to E. coli Δ7 prrn A1408G. Kind of test: Growth inhibition of E. coli Δ7 prrn A1408G. It counts as cell-based. Particulars: Escherichia coli.
The subject of the next test is E. coli Δ7 prrn G1491U. Kind of test: Growth inhibition of E. coli Δ7 prrn G1491U. Type of test: cell-based. Particulars: Escherichia coli.
Another test deals with E. coli TolC (O). The test is described as follows: Antibacterial MIC, E. coli TolC. Type of test: cell-based. As to conditions: Escherichia coli.

pIC50: −log10 of the molar value. Converted amounts (≈) assume the structure as drawn. “Also recorded” adds a separate entry of the source.

The pIC50 is −log10 of the IC50, conventionally taken in molar units. By MIC is commonly meant the least concentration at which growth counts as inhibited. Lower therefore signals inhibition by little substance.

On to `CCCCCCCCCCCCSC[C@H]1O[C@H](O[C@@H]2[C@@H](O)[C@H](O[C@H]3O[C@H](CN)[C@@H](O)C[C@H]3N)[C@@H](N)C[C@H]2N)[C@H](O)[C@@H](N)[C@@H]1O` [3e], for which, in test [1], the “inhibition of translocation in words” value is “fails to inhibit translocation”. For the same compound, the “antibacterial activity in words” value with E. coli Δ7 prrn WT is reported as “lower activity with little-to-no h44-dependence”.
In the case of `NCC1OC(OC2C(N)CC(N)C(OC3OC(CSc4cccc(F)c4)C(O)C(N)C3O)C2O)C(N)CC1O` (stereo not shown) [3y], the negative logarithm of the IC50 (pIC50) in test [2] is 3.68.
As for `CCCCSCC1OC(OC2C(N)CC(N)C(OC3OC(CN)C(O)CC3N)C2O)C(O)C(N)C1O` (stereo not shown) [3a], the “antibacterial activity in words” value with E. coli Δ7 prrn WT is “biological activity indistinguishable from TOB”.
Consider `CC(C)(C)c1ccc(SCC2OC(OC3C(N)CC(N)C(OC4OC(CN)C(O)CC4N)C3O)C(O)C(N)C2O)cc1` (stereo not shown) [3s], for which the “antibacterial activity in words” value in the test with E. coli Δ7 prrn WT was “virtually inactive”.
`CCCCCCCCCCCCCCSC[C@H]1O[C@H](O[C@@H]2[C@@H](O)[C@H](O[C@H]3O[C@H](CN)[C@@H](O)C[C@H]3N)[C@@H](N)C[C@H]2N)[C@H](O)[C@@H](N)[C@@H]1O` [3f]: the “inhibition of in vitro translation in words” value in the test with ribosome is listed as “fails to inhibit in vitro translation”. Further, the “relative initial rate, normalized to TOB” value with AAC(6′)-Ib′ is recorded as > 200%. Also, the “antibacterial activity in words” value in the test on E. coli Δ7 prrn WT is recorded as “indistinguishably strong antibacterial activity”.
For the compound `COc1ccccc1SC[C@H]1O[C@H](O[C@@H]2[C@@H](O)[C@H](O[C@H]3O[C@H](CN)[C@@H](O)C[C@H]3N)[C@@H](N)C[C@H]2N)[C@H](O)[C@@H](N)[C@@H]1O` [3u], the “inhibition of translocation in words” value in test [1] was “notably poorer inhibitors of translocation”. For the same compound, in test [2], the pIC50 is 3.21.
With `CCCCCCSCC1OC(OC2C(N)CC(N)C(OC3OC(CN)C(O)CC3N)C2O)C(O)C(N)C1O` (stereo not shown) [3b], in the test with E. coli Δ7 prrn WT, the “antibacterial activity in words” value was “virtually inactive; also recorded: antibacterial activity is completely lost”.
For the compound `CCCCCCCCCCCCCCCCCCSC[C@H]1O[C@H](O[C@@H]2[C@@H](O)[C@H](O[C@H]3O[C@H](CN)[C@@H](O)C[C@H]3N)[C@@H](N)C[C@H]2N)[C@H](O)[C@@H](N)[C@@H]1O` [3h], the “inhibition of translocation in words” value in test [1] is reported as “failed to inhibit translocation”.
As to `NC[C@H]1O[C@H](O[C@H]2[C@H](O)[C@@H](O[C@H]3O[C@H](CSc4ccccc4F)[C@@H](O)[C@H](N)[C@H]3O)[C@H](N)C[C@@H]2N)[C@H](N)C[C@@H]1O` [3x], the “inhibition of translocation in words” value in test [1] is on record as “notably poorer inhibitors of translocation”. In test [2], the pIC50 was 3.51.
For the compound `CCCCCCCCCCSC[C@H]1O[C@H](O[C@@H]2[C@@H](O)[C@H](O[C@H]3O[C@H](CN)[C@@H](O)C[C@H]3N)[C@@H](N)C[C@H]2N)[C@H](O)[C@@H](N)[C@@H]1O` [3d], the “inhibition of translocation in words” value in test [1] was “failed to inhibit translocation”. In the test on E. coli Δ7 prrn WT, the “antibacterial activity in words” value is reported as “lower activity with little-to-no h44-dependence”.
In the case of `CCCCCCCCCCCCCCCCSCC1OC(OC2C(N)CC(N)C(OC3OC(CN)C(O)CC3N)C2O)C(O)C(N)C1O` (stereo not shown) [3g], the “antibacterial activity in words” value with E. coli Δ7 prrn WT is listed as “indistinguishably strong antibacterial activity”.
Consider `NC[C@H]1O[C@H](O[C@H]2[C@H](O)[C@@H](O[C@H]3O[C@H](CO)[C@@H](O)[C@H](N)[C@H]3O)[C@H](N)C[C@@H]2N)[C@H](N)C[C@@H]1O` [TOB, tobramycin], for which the minimum inhibitory concentration (MIC) against E. coli Δ7 prrn A1408G was > 150 µg/mL; in the test with E. coli Δ7 prrn G1491U, > 150 µg/mL; in the test with E. coli Δ7 prrn WT (Escherichia coli), 18.8 µg/mL (≈ 40.2 µM); with E. coli TolC (O), > 150 µg/mL. In addition, in test [2], the pIC50 was 3.15.
